The values that follow come from PubChem BioAssay AID624025 (Broad Institute, 2012).

A short description of test [1]: S. cerevisiae growth inhibition in glucose medium, dose response, OD600, powder samples, set 4 (AID 624025). The conditions noted are these: S. cerevisiae growth in glucose, OD600, 48 h; at 3 µM (top of the series). Put shortly: (§1)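 Assay system: Saccharomyces cerevisiae yeast cells, growth in glucose medium / Buffer or medium: CSM-glucose medium / Doses: compounds added to wells by pin transfer / Incubation: 48 h static incubation at 30 °C, humidified / Measured by: optical density at 600 nm / Benchmarks: amphotericin B at 10 µM as positive control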

The test system of test [2] is S. cerevisiae growth in glucose, OD600, 48 h. The test is described as above. Put shortly:
as §1

Where “and” joins values, the source holds several entries; their conditions need not be identical. Equal entries are not always repeated. Calls of active or inactive are those of the source.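 Rule for the calls: active = compounds whose fitted half-maximal growth inhibition dose lies at or below twice the top tested dose; inconclusive = flat curve with 30 to 70% growth loss, or bad fit; inactive = the rest.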

As for `CCOC(=O)N1C(=O)C2(CCCCC2)N(c2cccc(C)c2)C1=S`, the activity change, negative = inhibition in test [1] was -12.2% (inactive). Same read-out and setting: the figure for `CCOC(=O)N1C(=O)C2(CCCCC2)N(c2ccccc2)C1=S` is -5.67% (inactive); for `CCOC(=O)N1C(=O)C2(CCCCC2)N(c2ccc(C)cc2)C1=S` it is -14.8% (inactive) and -15% (inactive); for `CCOC(=O)N1C(=O)C2(CCCCC2)N(c2ccc(Cl)cc2)C1=S` it is 0.052% (inactive). The term AC50 denotes the midpoint of the concentration-response curve, whichever way the signal moves. For the compound `CC1/C=C/C=C\C=C\C=C\C=C\C=C\C=C\C(O[C@H]2OC(C)C(O)C(N)C2O)CC2OC(O)(CC(O)CC(O)C(O)CCC(O)CC(O)CC(=O)OC(C)C(C)C1O)CC(O)C2C(=O)O` (stereo partly drawn), the AC50 in test [2] is 527 nM. On to `CCOC(=O)N1C(=O)C2(CCCCC2)N(c2ccc(F)cc2)C1=S`, for which the activity change, negative = inhibition in test [1] was -7.11% (inactive). The same measure, in the same setting: the same measure for `CCOC(=O)N1C(=O)C2(CCCCC2)N(c2ccc(C#N)cc2)C1=S`: -20.2% (inactive). Still for that read-out and setting: the same measure for `C/C=C/[C@@H]1[C@H]2C[C@@H](C)CC[C@@H]2C(C)=C[C@H]1C(=O)c1c(O)c(-c2ccc(O)cc2)c[nH]c1=O`: -15.3% (inactive).
